From ChEMBL document CHEMBL1130177, “6 beta-Propynyl-substituted steroids: mechanism-based enzyme-activated irreversible inhibitors of aromatase” (J Med Chem, 1997) come the findings set out here.

Series [1] can be described thus: Selectivity index of Kcat/app Ki(inact). The method in brief:
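Lyophilized human placental microsomes (0.08-0.1 mg/mL protein) were preincubated at 37 °C with varied inhibitor concentrations and 0.1 mM NADPH in 0.1 M phosphate buffer, pH 7.4. Timed aliquots were diluted 10-fold in cold buffer. Residual activity was read as 3H2O release from 0.25 µM [1β-3H]androstenedione with an NADPH-generating system (30 min, 37 °C). Half-life versus 1/[I] (Kitz-Wilson) gave Ki(inact) and kcat. Duplicates.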

The nature of series [2]: The T1/2 value was obtained from the time point at which each half-time reached 50% of its value at zero time. It counts as ADME. Put shortly: (§1)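 Inhibitor, various concentrations, preincubated at 37 °C with placental microsomes (0.08-0.1 mg/mL) and NADPH (0.1 mM) in 0.1 M phosphate pH 7.4. Aliquots taken over time, diluted 10-fold in cold buffer, then assayed with 0.25 µM [1β-3H]androstenedione plus NADPH-generating system, 30 min at 37 °C. Half-lives plotted against 1/[I] (Kitz-Wilson); Ki(inact) from X-intercept, T1/2 from Y-intercept; duplicate determinations.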

In series [3] the target is T1, Aromatase (Homo sapiens, UniProt P11511).
T1 sequence (P11511 whole entry): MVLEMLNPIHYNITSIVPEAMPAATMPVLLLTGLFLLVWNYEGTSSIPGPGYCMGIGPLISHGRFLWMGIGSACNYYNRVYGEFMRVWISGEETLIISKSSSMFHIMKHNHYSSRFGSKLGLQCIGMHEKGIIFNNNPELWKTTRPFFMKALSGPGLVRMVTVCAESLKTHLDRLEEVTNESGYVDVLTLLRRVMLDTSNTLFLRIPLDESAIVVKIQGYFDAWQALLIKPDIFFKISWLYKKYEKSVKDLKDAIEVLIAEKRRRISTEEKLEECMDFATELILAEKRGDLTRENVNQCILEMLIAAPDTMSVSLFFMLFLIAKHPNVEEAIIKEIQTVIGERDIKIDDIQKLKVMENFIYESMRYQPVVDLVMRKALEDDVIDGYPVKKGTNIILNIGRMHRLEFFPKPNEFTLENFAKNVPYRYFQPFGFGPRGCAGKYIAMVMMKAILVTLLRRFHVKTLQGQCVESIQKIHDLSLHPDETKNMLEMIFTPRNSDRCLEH
The experiment in a line: Inhibition of human placental microsome Cytochrome P450 19A1. Put shortly:
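Tritiated-water release assay in 0.1 M phosphate pH 7.4. Lyophilized human placental microsomes (0.25 mg) with 0.25 µM [1β-3H]androstenedione, glucose 6-phosphate 5.3 mM, NADP 0.6 mM, G6PDH, 1.0 mM EDTA. Inhibitors from 10^-5 to 10^-8 M, added in ethanol. 15 min at 37 °C; CHCl3 extraction, then the aqueous phase counted by scintillation.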

The target in series [4] is T1, Aromatase. Nature of the series: Binding affinity for human placental microsome Cytochrome P450 19A1 by nonlinear regression analysis. The settings on record: read-out: Ki app. The method in brief:
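Human placental microsomes (0.025-0.03 mg protein) in 1.0 mL 0.1 M phosphate buffer pH 7.4, 37 °C in air, 10 min, initial velocity conditions. [1β-3H]androstenedione diluted with unlabelled androstenedione, 0.005-0.25 µM. Inhibitor at 250, 375 and 500 nM, plus no-inhibitor controls and 0-min blanks. 3H2O release counted; Ki derived by regression analysis; duplicate determinations.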

The nature of series [5]: Compound was tested for inactivation kinetic values. The settings on record: read-out: Ki app (inact). Put shortly: as §1
A short description of series [6]: The T1/2 values were obtained from the time point at which each half-time reached 50% of its value at zero time. It counts as ADME. The method in brief:
as §1

Each structure is given as a SMILES string.

Regarding `C#CC[C@@H]1CC2C(CCC3(C)C(=O)CCC23)C2CCC(=O)C=C21` (some centres undefined), the Selectivity index in series [1] turned out to be 65. Further, the T1/2 in series [2] was 8.9 min. The IC50 in series [3] worked out at 0.275 µM. Moreover, the Ki in series [4] was 0.0476 µM. In series [5], the KI (inactivation) came to 0.0198 µM.

For the molecule `C#CC[C@@H]1CC2C3CCC(=O)C3(C)CCC2C2(C)CCC(=O)C=C12` (some centres undefined), the Selectivity index in series [1] amounted to 21. Further, the T1/2 in series [2] is on record as 7.6 min. In series [3], the IC50 was 0.031 µM. In addition, the Ki in series [4] stood at 0.01 µM. The KI (inactivation) in series [5] came out at 0.0724 µM.

`C#CC[C@H]1CC2C3CCC(=O)C3(C)CCC2C2(C)CCC(=O)C=C12` (some centres undefined) returned an IC50 in series [3] of 0.176 µM. Also, the Ki in series [4] was found to be 0.037 µM.

Take `C#CC[C@H]1CC2C(CCC3(C)C(=O)CCC23)C2CCC(=O)C=C21` (some centres undefined): in series [3], the IC50 is 0.187 µM. Also, in series [4], the Ki worked out at 0.0658 µM.

The molecule `C#CC[C@]12CCC(=O)C=C1CC[C@@H]1[C@@H]2CC[C@]2(C)C(=O)CC[C@@H]12` [PLOMESTANE] had a Selectivity index in series [1] of 24. In series [6], this molecule gave a T1/2 of 8.9 min. Further, half-maximal inhibition in series [3] (IC50) was put at 0.0562 µM. Also, the Ki in series [4] is 0.0152 µM. Further, the KI (inactivation) in series [5] is 0.0595 µM.

The IC50 is the point on the concentration scale where inhibition reaches its midpoint. Read a low IC50 as higher potency.
